In data set [1] the test system is Mus musculus. The data set is described as follows: Number of mice (out of 6 mice) survived after treatment with 200 mg/kg/day of compound on a 1,7 day treatment schedule for 45 days. It is filed as functional. Summed up:
(§1)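 Groups of 6 male DBA/2Ros mice (20–29 g) were inoculated ip on day 0 with 1 × 10⁶ L1210 cells. Conjugate was given ip as a shaken or sonicated aqueous solution from day 1, over a wide dose range. Optimal-dose results are reported as ILS = (T/C − 1) × 100 from median survival, or as 45-day survivors.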

In data set [2] the test system is Mus musculus. Description: Antitumor activity at 200 mg/kg/day on a 1 day treatment schedule, qd against L1210 infected mice was expressed as increase in life span (ILS). Type of data set: functional. The settings on record: L1210, 24 h. A digest of the protocol:
as §1

The test system of data set [3] is Mus musculus. Description: Antitumor activity at 150 mg/kg/day on 1, 5, 9 day treatment schedule, qd against L1210 infected mice was expressed as increase in life span (ILS). It is filed as functional. The settings on record: L1210, 216 h. A digest of the protocol:
as §1

Data set [4] can be described thus: Solubility in water determined by UV absorption at 272 nm. Type of data set: physicochemical. The settings on record: read-out: S.
Data set [5] relates to Mus musculus. The data set is described as follows: Number of mice (out of 6 mice) survived after treatment with 200 mg/kg/day of compound on a 1 day treatment schedule for 45 days. It is filed as functional. A digest of the protocol: as §1
In data set [6] the test system is Mus musculus. Description: Number of mice (out of 6 mice) survived after treatment with 150 mg/kg/day of compound on 1, 5, 9 day treatment schedule for 45 days. It is filed as functional. A digest of the protocol: as §1
The subject of data set [7] is Mus musculus. Description: Antitumor activity at 200 mg/kg/day on a 1,7 day treatment schedule, qd against L1210 infected mice was expressed as increase in life span (ILS). It is filed as functional. A digest of the protocol: as §1
Data set [8] relates to Mus musculus. Description: Number of mice (out of 6 mice) survived after treatment with 150 mg/kg/day of compound on 1, 5, 9 day by sonication method treatment schedule for 45 days. Type of data set: functional. A digest of the protocol:
(§2)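 L1210 cells (1 × 10⁶) were inoculated ip into male DBA/2Ros mice (20–29 g, 6 per group) on day 0. Ip dosing began day 1. Conjugate in water suspension was sonicated 2 min (20–60 °C), then 0.22 μm filtered. Over a 45-day observation, read-outs were median survival T/C, ILS = (T/C − 1) × 100, or number alive at day 45.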

Data set [9] relates to Mus musculus. The data set is described as follows: Antitumor activity at 300 mg/kg/day on a 1 day treatment schedule, qd against L1210 infected mice by shaking method was expressed as increase in life span (ILS). Type of data set: functional. The settings on record: L1210, 24 h. Summed up:
(§3)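 Male DBA/2Ros mice (20–29 g, groups of 6) got 1 × 10⁶ L1210 leukemia cells ip on day 0. Ip treatment started day 1. Conjugate was shaken in sterile water for 2 h at room temperature, then 0.22 μm filtered. Mice were observed 45 days. Read-outs were median survival T/C with ILS = (T/C − 1) × 100, or 45-day survivors.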

The test system of data set [10] is Mus musculus. The data set is described as follows: Number of mice (out of 6 mice) survived after treatment with 300 mg/kg/day of compound on a 1 day by sonication method treatment schedule for 45 days. It is filed as functional. Summed up:
as §2

For data set [11], the system named is Mus musculus. Description: Antitumor activity at 150 mg/kg/day on 1, 5, 9 day treatment schedule, qd against L1210 infected mice by sonication method was expressed as increase in life span (ILS). Type of data set: functional. The settings on record: L1210, 216 h. A digest of the protocol:
as §2

Data set [12] has as its system Mus musculus. Description: Number of mice (out of 6 mice) survived after treatment with 300 mg/kg/day of compound on a 1 day by shaking method treatment schedule for 45 days. It is filed as functional. A digest of the protocol: as §3
The test system of data set [13] is Mus musculus. Description: Antitumor activity at 150 mg/kg/day on 1, 5, 9 day treatment schedule, qd against L1210 infected mice by shaking method was expressed as increase in life span (ILS). Type of data set: functional. The settings on record: L1210, 216 h. A digest of the protocol:
as §3

Data set [14] concerns Mus musculus. The data set is described as follows: Number of mice (out of 6 mice) survived after treatment with 150 mg/kg/day of compound on 1, 5, 9 day by shaking method treatment schedule for 45 days. Type of data set: functional. Summed up: as §3
For data set [15], the system named is Mus musculus. The data set is described as follows: Antitumor activity at 300 mg/kg/day on a 1 day treatment schedule, qd against L1210 infected mice by sonication method was expressed as increase in life span (ILS). It is filed as functional. The settings on record: L1210, 24 h. Summed up: as §2
For data set [16], the system named is Mus musculus. The data set is described as follows: Number of mice (out of 6 mice) survived after treatment with 300 mg/kg/day of compound on a 1 day treatment schedule for 45 days. Type of data set: functional. A digest of the protocol: as §1
For data set [17], the system named is Mus musculus. The data set is described as follows: Antitumor activity at 300 mg/kg/day on a 1,7 day treatment schedule, qd against L1210 infected mice was expressed as increase in life span (ILS). Type of data set: functional. A digest of the protocol: as §1
Data set [18] relates to Mus musculus. Description: Antitumor activity at 300 mg/Kg/day on a 1 day treatment schedule, qd against L1210 infected mice was expressed as increase in life span (ILS). It is filed as functional. The settings on record: L1210, 24 h. A digest of the protocol: as §1
Data set [19] relates to Mus musculus. Description: Antitumor activity at 300 mg/kg/day on a 1,7 day treatment schedule, qd against L1210 infected mice by shaking method was expressed as increase in life span (ILS). It is filed as functional. Summed up: as §3
Data set [20] deals with Mus musculus. Description: Antitumor activity at 200 mg/kg/day on a 1 day treatment schedule, qd against L1210 infected mice by shaking method was expressed as increase in life span (ILS). Type of data set: functional. The settings on record: L1210, 24 h. A digest of the protocol:
as §3

Data set [21] has as its system Mus musculus. Description: Number of mice (out of 6 mice) survived after treatment with 300 mg/kg/day of compound on a 1,7 day treatment schedule for 45 days. It is filed as functional. A digest of the protocol:
as §1

Data set [22] relates to Mus musculus. Description: Antitumor activity at 200 mg/kg/day on a 1 day treatment schedule, qd against L1210 infected mice by sonication method was expressed as increase in life span (ILS). Type of data set: functional. The conditions noted are these: L1210, 24 h. Summed up: as §2

“And” between values parts separate entries of the source, which are not always exact repeats. Identical values can stand only once.

For orientation: ILS means the gain in survival time of treated over control animals, in per cent. Read a high ILS as much gain in survival. In the case of `CCCCCCCCCCCCCCCC(=O)OC(COCCCCCCCCCCCC)COP(=O)([O-])OP(=O)([O-])OC[C@H]1OC(n2ccc(N)nc2=O)[C@@H](O)[C@@H]1O.[Na+].[Na+]` (stereo not given in full), the No. of mice in the data set on Mus musculus [1] amounted to 0; with Mus musculus [5], 0; in the data set with Mus musculus [6], 3. Also, the ILS at 200 mg/kg/day in the data set on Mus musculus [2] was 128%; with Mus musculus [7] it was 286%. Moreover, in the data set with Mus musculus [3], the ILS at 150 mg/kg/day is above 313%. The solubility in data set [4] is above 131 mM.

As for `CCCCCCCCCCCCCCCCOCC(COP(=O)([O-])OP(=O)([O-])OC[C@H]1OC(n2ccc(N)nc2=O)[C@@H](O)[C@@H]1O)OC(=O)CCCCCCCCCCCCC.[Na+].[Na+]` (stereo not given in full), the No. of mice with Mus musculus [8] was determined as 4; with Mus musculus [10], 3; with Mus musculus [12], 1; in the data set with Mus musculus [14], 5. Moreover, the ILS at 300 mg/kg/day is 258% with Mus musculus [9] and above 464% with Mus musculus [15]. For the same molecule, the ILS at 150 mg/kg/day with Mus musculus [11] and with Mus musculus [13] was above 463% each time. For the same molecule, the solubility in data set [4] was above 107 mM.

For `CCCCCCCCCCCCCCCCOCC(COP(=O)([O-])OP(=O)([O-])OC[C@H]1OC(n2ccc(N)nc2=O)[C@@H](O)[C@@H]1O)OC(=O)CCCCCCCCCCC.[Na+].[Na+]` (stereo not given in full), the figures for the No. of mice with Mus musculus [1], with Mus musculus [16] and in the data set on Mus musculus [6] were 3, 0 and 5, respectively. For the same molecule, in the data set with Mus musculus [3], the ILS at 150 mg/kg/day was above 463%. Also, the solubility in [4] was above 132 mM. In addition, the ILS at 300 mg/kg/day in the data set on Mus musculus [17] was above 350%; in the data set on Mus musculus [18] it was 119%.

As to `CCCCCCCCCCCCCC(=O)OC(COCCCCCCCCCCCC)COP(=O)([O-])OP(=O)([O-])OC[C@H]1OC(n2ccc(N)nc2=O)[C@@H](O)[C@@H]1O.[Na+].[Na+]` (stereo not given in full), in the data set with Mus musculus [2], the ILS at 200 mg/kg/day came to 69%. The same molecule returned an increase in lifespan (ILS) at 150 mg/kg/day in the data set on Mus musculus [3] above 394%. Further, in data set [4], the solubility is above 146 mM. Also, the results for the No. of mice in the data set on Mus musculus [5] and in the data set on Mus musculus [6] were 0 and 3, respectively.

For the molecule `CCCCCCCCCCCCCCCC(=O)OC(COCCCCCCCCCCCCCC)COP(=O)([O-])OP(=O)([O-])OC[C@H]1OC(n2ccc(N)nc2=O)[C@@H](O)[C@@H]1O.[Na+].[Na+]` (stereo not given in full), the No. of mice with Mus musculus [16] is 4 and 2; in the data set on Mus musculus [5], 2 and 1; in the data set on Mus musculus [21] it was 1; in the data set with Mus musculus [6], 3 and 5. For the same molecule, the ILS at 300 mg/kg/day in the data set with Mus musculus [9] is above 543%; with Mus musculus [19], 107%; with Mus musculus [15] it was above 206%. Further, the ILS at 150 mg/kg/day with Mus musculus [11] is above 463%; with Mus musculus [13], above 350%. The solubility in data set [4] is above 43 mM. In addition, the results for the ILS at 200 mg/kg/day with Mus musculus [20] and in the data set on Mus musculus [22] were 275% and 206%, respectively.

With `CCCCCCCCCCCCCCCCOCC(COP(=O)([O-])OP(=O)([O-])OC[C@H]1OC(n2ccc(N)nc2=O)[C@@H](O)[C@@H]1O)OC(=O)CCCCCCCCCCCCCCC.[Na+].[Na+]` (stereo not given in full), the increase in life span (ILS) at 200 mg/kg/day in the data set on Mus musculus [2] is above 250%. The ILS at 150 mg/kg/day in the data set on Mus musculus [3] was determined as 306%. Moreover, the solubility in data set [4] came to 0.13 mM. For the same molecule, the No. of mice in the data set with Mus musculus [5] and with Mus musculus [6] was 3 throughout.

For `CCCCCCCCCCCCCCOCC(COP(=O)([O-])OP(=O)([O-])OC[C@H]1OC(n2ccc(N)nc2=O)[C@@H](O)[C@@H]1O)OC(=O)CCCCCCCCCCCCC.[Na+].[Na+]` (stereo not given in full), the No. of mice with Mus musculus [16] was 0; in the data set on Mus musculus [6], 1. For the same molecule, the increase in lifespan (ILS) at 150 mg/kg/day with Mus musculus [3] stood at 125%. The solubility in data set [4] was above 121 mM. This molecule also displayed an ILS at 300 mg/kg/day in the data set on Mus musculus [18] of 178%.

(Values after ChEMBL document CHEMBL1128599, “Nucleoside conjugates. 14. Synthesis and antitumor activity of 1-beta-D-arabinofuranosylcytosine conjugates of ether lipids with improved water solubility” (J Med Chem, 1995).)
